Measured values published in ChEMBL document CHEMBL3997801, “Design, Palladium-Catalyzed Synthesis, and Biological Investigation of 2-Substituted 3-Aroylquinolin-4(1H)-ones as Inhibitors of the Hedgehog Signaling Pathway” (J Med Chem, 2017).
Active and inactive are the calls of the source. The rule behind the calls is not given here.

How the values were obtained:
[1] = target: Protein smoothened (Mus musculus) (UniProt P56726); assay: Antagonist activity at Smo in […]-stimulated mouse granule cell progenitors assessed as inhibition of Hh signaling pathway-dependent cell proliferation by measuring suppression of Ptch1 mRNA expression at 5 uM after 24 hrs by qRT-PCR method
[2] = target: Protein smoothened (Mus musculus) (UniProt P56726); assay: Antagonist activity at Smo in mouse ASZ001 cells assessed as inhibition of Hh signaling pathway by measuring suppression of Gli1 mRNA expression at 10 uM after 48 hrs by qRT-PCR method; assay type: cell-based
Procedure, shortened: (§1)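 ASZ001 BCC cells (154CF medium, 2% chelated FBS, 0.05 mM CaCl2), treated 48 h with compound or DMSO. Transcripts quantified by qRT-PCR relative to a calibrator, normalized to β2-microglobulin and HPRT.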

[3] = target: Protein smoothened (Mus musculus) (UniProt P56726); assay: Antagonist activity at Smo in […]-stimulated mouse granule cell progenitors assessed as inhibition of Hh signaling pathway-dependent cell proliferation by measuring suppression of CycD2 mRNA expression at 5 uM after 24 hrs by qRT-PCR method
[4] = target: Protein smoothened (Mus musculus) (UniProt P56726); assay: Antagonist activity at Smo in […]-stimulated mouse granule cell progenitors assessed as inhibition of Hh signaling pathway-dependent cell proliferation by measuring suppression of N-Myc mRNA expression at 5 uM after 24 hrs by qRT-PCR method
Mus musculus = organism: Mus musculus; assay: (§2) Inhibition of Bodipy-cyclopamine binding to mouse FLAG-tagged Smo D477G mutant expressed in HEK293 cells after 3 hrs by Hoechst staining based fluorescence assay; assay type: cell-based
Procedure, shortened: (§3)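 Cells transiently transfected with mouse Flag-tagged Smo WT or D477G were washed in PBS/0.5% FBS, fixed 10 min in 4% paraformaldehyde and permeabilized with 0.2% Triton X-100. They were then incubated 3 h at 37 °C with Bodipy-cyclopamine 5 nM plus compound, with Hoechst nuclear stain. Green signal was scored in 3–4 fields per coverslip (20×) as % of binding with BC alone.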

[5] = as §2; assay type: cell-based; procedure, shortened: as §3
[6] = target: Protein smoothened (Mus musculus) (UniProt P56726); assay: Antagonist activity at Smo in Ptch1-/- mouse MEF assessed as inhibition of Hh signaling pathway by measuring suppression of Igf2 mRNA expression at 5 uM after 48 hrs by qRT-PCR method
[7] = target: Protein smoothened (Mus musculus) (UniProt P56726); assay: Antagonist activity at Smo in […]-stimulated mouse granule cell progenitors assessed as inhibition of Hh signaling pathway-dependent cell proliferation by measuring suppression of Gli1 protein expression at 5 uM after 24 hrs by Western blot method
[8] = target: Protein smoothened (Mus musculus) (UniProt P56726); assay: Antagonist activity at Smo in […]-stimulated mouse granule cell progenitors assessed as inhibition of Hh signaling pathway-dependent cell proliferation by measuring suppression of Gli1 mRNA expression at 5 uM after 24 hrs by qRT-PCR method
[9] = target: Protein smoothened (Mus musculus) (UniProt P56726); assay: Antagonist activity at Smo in Ptch1+/- mouse medulloblastoma cells assessed as inhibition of Hh signaling pathway by measuring suppression of CycD2 mRNA expression at 10 uM after 24 hrs by qRT-PCR method
Procedure, shortened: (§4)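 Freshly isolated Ptch1± mouse MB cells in short-term culture, treated 24 h with compound (10 μM) or DMSO. mRNA measured by qRT-PCR against a calibrator (arbitrary units) and normalized to β2-microglobulin and HPRT. Mean ± SD of three independent experiments.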

[10] = target: Protein smoothened (Mus musculus) (UniProt P56726); assay: Antagonist activity at Smo in mouse ASZ001 cells assessed as inhibition of Hh signaling pathway by measuring suppression of Gli2 mRNA expression at 10 uM after 48 hrs by qRT-PCR method; assay type: cell-based; procedure, shortened: as §1
[11] = target: Protein smoothened (Mus musculus) (UniProt P56726); assay: Antagonist activity at Smo in […]-stimulated mouse granule cell progenitors assessed as inhibition of Hh signaling pathway-dependent cell proliferation by measuring suppression of CycD1 protein expression at 5 uM after 24 hrs by Western blot method
[12] = target: Protein smoothened (Mus musculus) (UniProt P56726); assay: Antagonist activity at Smo in Ptch1+/- mouse medulloblastoma cells assessed as inhibition of Hh signaling pathway by measuring suppression of Gli1 mRNA expression at 10 uM after 24 hrs by qRT-PCR method; procedure, shortened: as §4
[13] = target: Protein smoothened (Mus musculus) (UniProt P56726); assay: Antagonist activity at Smo in mouse ASZ001 cells assessed as inhibition of Hh pathway dependent cell growth up to 72 hrs by trypan blue assay; assay type: cell-based
Procedure, shortened: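 ASZ001 BCC cells grown in 154CF medium with 2% Chelex-chelated FBS and 0.05 mM CaCl2, treated with compound or DMSO control; viable cells counted by trypan blue after 24, 48 and 72 h.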

[14] = target: Protein smoothened (Mus musculus) (UniProt P56726); assay: Antagonist activity at Smo in Ptch1-/- mouse MEF assessed as inhibition of Hh signaling pathway by measuring suppression of Ptch1 mRNA expression at 5 uM after 48 hrs by qRT-PCR method
[15] = target: Protein smoothened (Mus musculus) (UniProt P56726); assay: Antagonist activity at Smo in Ptch1+/- mouse medulloblastoma cells assessed as inhibition of Hh signaling pathway by measuring suppression of Gli2 mRNA expression at 10 uM after 24 hrs by qRT-PCR method; procedure, shortened: as §4
[16] = target: Protein smoothened (Mus musculus) (UniProt P56726); assay: Antagonist activity at Smo in mouse ASZ001 cells assessed as inhibition of Hh signaling pathway by measuring suppression of Ptch1 mRNA expression at 10 uM after 48 hrs by qRT-PCR method; assay type: cell-based; procedure, shortened: as §1
[17] = target: Protein smoothened (Mus musculus) (UniProt P56726); assay: Antagonist activity at Smo in mouse ASZ001 cells assessed as inhibition of Hh signaling pathway by measuring suppression of CycD2 mRNA expression at 10 uM after 48 hrs by qRT-PCR method; assay type: cell-based; procedure, shortened: as §1
[18] = target: Protein smoothened (Mus musculus) (UniProt P56726); assay: Antagonist activity at Smo in mouse ASZ001 cells assessed as inhibition of Hh signaling pathway by measuring suppression of CycD1 mRNA expression at 10 uM after 48 hrs by qRT-PCR method; assay type: cell-based; procedure, shortened: as §1
[19] = target: Protein smoothened (Mus musculus) (UniProt P56726); assay: Antagonist activity at Smo in […]-stimulated mouse granule cell progenitors assessed as inhibition of Hh signaling pathway-dependent cell proliferation by measuring suppression of CycD1 mRNA expression at 5 uM after 24 hrs by qRT-PCR method
[20] = target: Protein smoothened (Mus musculus) (UniProt P56726); assay: Antagonist activity at Smo in Ptch1+/- mouse medulloblastoma cells assessed as inhibition of Hh signaling pathway by measuring suppression of CycD1 mRNA expression at 10 uM after 24 hrs by qRT-PCR method; procedure, shortened: as §4
[21] = target: Protein smoothened (Mus musculus) (UniProt P56726); assay: Antagonist activity at Smo in […]-stimulated mouse granule cell progenitors assessed as inhibition of Hh signaling pathway-dependent cell proliferation by measuring suppression of NMyc protein expression at 5 uM after 24 hrs by Western blot method
Protein smoothened = Protein smoothened (Mus musculus, UniProt P56726); assay: Inhibition of Bodipy-cyclopamine binding to mouse FLAG-tagged Smo expressed in HEK293 cells after 3 hrs by Hoechst staining based fluorescence assay; assay type: cell-based; procedure, shortened: as §3
[22] = target: Protein smoothened (Mus musculus) (UniProt P56726); assay: Antagonist activity at Smo in Ptch1-/- mouse MEF assessed as inhibition of Hh signaling pathway by measuring suppression of CycD2 mRNA expression at 5 uM after 48 hrs by qRT-PCR method
[23] = target: Protein smoothened (Mus musculus) (UniProt P56726); assay: Antagonist activity at Smo in Ptch1+/- mouse medulloblastoma cells assessed as inhibition of Hh pathway dependent cell growth up to 72 hrs by trypan blue assay
Procedure, shortened: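 Primary MB cells freshly isolated from Ptch1± mouse tumours, used in short-term culture to keep Hh sensitivity; compound 10 μM or DMSO control; viable cells counted by trypan blue after 24, 48 and 72 h. Mean ± SD of three independent experiments.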

[24] = target: Protein smoothened (Mus musculus) (UniProt P56726); assay: Antagonist activity at Smo in Ptch1-/- mouse MEF assessed as inhibition of Hh signaling pathway by measuring suppression of Gli1 mRNA expression at 5 uM after 48 hrs by qRT-PCR method
[25] = target: Protein smoothened (Mus musculus) (UniProt P56726); assay: Antagonist activity at Smo in Ptch1-/- mouse MEF assessed as inhibition of Hh signaling pathway by measuring suppression of Gli2 mRNA expression at 5 uM after 48 hrs by qRT-PCR method
[26] = target: Protein smoothened (Mus musculus) (UniProt P56726); assay: Antagonist activity at Smo in Ptch1-/- mouse MEF assessed as inhibition of Hh signaling pathway by measuring suppression of HIP1 mRNA expression at 5 uM after 48 hrs by qRT-PCR method
[27] = target: Protein smoothened (Mus musculus) (UniProt P56726); assay: Antagonist activity at Smo in Ptch1-/- mouse MEF assessed as inhibition of Hh signaling pathway by measuring suppression of CycD1 mRNA expression at 5 uM after 48 hrs by qRT-PCR method
[28] = target: Protein smoothened (Mus musculus) (UniProt P56726); assay: Antagonist activity at Smo in Ptch1+/- mouse medulloblastoma cells assessed as inhibition of Hh signaling pathway by measuring suppression of Ptch1 mRNA expression at 10 uM after 24 hrs by qRT-PCR method; procedure, shortened: as §4
[29] = target: Protein smoothened (Mus musculus) (UniProt P56726); assay: Antagonist activity at Smo in […]-stimulated mouse granule cell progenitors assessed as inhibition of Hh signaling pathway-dependent cell proliferation by measuring suppression of Gli2 mRNA expression at 5 uM after 24 hrs by qRT-PCR method
[30] = target: Protein smoothened (Mus musculus) (UniProt P56726); assay: Antagonist activity at Smo in mouse ASZ001 cells assessed as inhibition of Hh signaling pathway by measuring suppression of BMP2 mRNA expression at 10 uM after 48 hrs by qRT-PCR method; assay type: cell-based; procedure, shortened: as §1

Protein smoothened (Mus musculus), sequence (P56726 whole entry): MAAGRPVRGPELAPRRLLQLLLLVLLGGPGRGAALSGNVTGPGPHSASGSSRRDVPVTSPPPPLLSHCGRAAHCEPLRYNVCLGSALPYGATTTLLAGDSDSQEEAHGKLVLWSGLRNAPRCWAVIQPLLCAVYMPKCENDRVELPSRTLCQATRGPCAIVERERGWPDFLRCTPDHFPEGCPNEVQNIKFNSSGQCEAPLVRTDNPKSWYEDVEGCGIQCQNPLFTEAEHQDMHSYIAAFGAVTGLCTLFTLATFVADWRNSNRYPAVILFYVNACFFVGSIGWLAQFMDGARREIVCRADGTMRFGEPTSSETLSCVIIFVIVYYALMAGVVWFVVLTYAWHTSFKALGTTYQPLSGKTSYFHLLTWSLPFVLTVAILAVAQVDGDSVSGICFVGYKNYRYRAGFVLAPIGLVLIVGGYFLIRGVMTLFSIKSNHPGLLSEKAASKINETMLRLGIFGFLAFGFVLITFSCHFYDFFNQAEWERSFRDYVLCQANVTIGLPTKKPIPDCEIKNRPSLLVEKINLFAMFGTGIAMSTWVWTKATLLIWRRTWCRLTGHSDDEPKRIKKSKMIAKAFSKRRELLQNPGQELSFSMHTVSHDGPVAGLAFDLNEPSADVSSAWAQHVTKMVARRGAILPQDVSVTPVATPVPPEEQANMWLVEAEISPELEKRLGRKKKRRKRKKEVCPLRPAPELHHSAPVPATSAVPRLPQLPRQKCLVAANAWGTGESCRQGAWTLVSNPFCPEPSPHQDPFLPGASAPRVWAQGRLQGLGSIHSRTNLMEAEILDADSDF
Protein smoothened, sequence (P56726 whole entry): as above

For `COc1cccc(C(=O)c2c(-c3ccccc3)[nH]c3ccccc3c2=O)c1`, the inhibition [1] was “Active”, the inhibition [2] was “Active” and the inhibition [3] was “Active”. The inhibition [4] was “Active”, the inhibition (Mus musculus) was “Dose-dependent effect” and the IC50 [5] was 12.4 µM. The inhibition [6] was “Active”, the inhibition [7] was “Active” and the inhibition [8] was “Active”. For the same compound, the inhibition [9] was “Active”, the inhibition [10] was “Active” and the inhibition [11] was “Active”. For the same compound, the inhibition [12] was “Active”, the “growth inhibition (GI)” value [13] was “Dose-dependent effect” and the inhibition [14] was “Active”. For the same compound, the inhibition [15] was “Active”, the inhibition [16] was “Active” and the inhibition [17] was “Active”. The inhibition [18] was “Active”, the inhibition [19] was “Active” and the inhibition [20] was “Active”. The inhibition [21] was “Active”, the IC50 (Protein smoothened) was 13.8 µM and the inhibition [22] was “Active”. For the same compound, the “growth inhibition (GI)” value [23] was “Dose-dependent effect”, the inhibition [24] was “Active” and the inhibition [25] was “Active”. The inhibition [26] was “Active”, the inhibition [27] was “Active” and the inhibition [28] was “Active”. For the same compound, the inhibition [29] was “Active” and the inhibition [30] was “Active”.
With `O=C(c1ccccc1)c1c(-c2ccccc2)[nH]c2ccc(Br)cc2c1=O` the inhibition [1] was “Active”, the inhibition [2] was “Active” and the inhibition [3] was “Active”. For the same compound, the inhibition [4] was “Active”, the inhibition (Mus musculus) was “Dose-dependent effect” and the IC50 [5] was 29.4 µM. The inhibition [6] was “Active”, the inhibition [7] was “Active” and the inhibition [8] was “Active”. For the same compound, the inhibition [9] was “Active”, the inhibition [10] was “Active” and the inhibition [11] was “Active”. The inhibition [12] was “Active”, the “growth inhibition (GI)” value [13] was “Dose-dependent effect” and the inhibition [14] was “Active”. For the same compound, the inhibition [15] was “Active”, the inhibition [16] was “Active” and the inhibition [17] was “Active”. For the same compound, the inhibition [18] was “Active”, the inhibition [19] was “Active” and the inhibition [20] was “Active”. For the same compound, the inhibition [21] was “Active”, the IC50 (Protein smoothened) was 24 µM and the inhibition [22] was “Active”. The “growth inhibition (GI)” value [23] was “Dose-dependent effect”, the inhibition [24] was “Active” and the inhibition [25] was “Active”. For the same compound, the inhibition [26] was “Active”, the inhibition [27] was “Active” and the inhibition [28] was “Active”. The inhibition [29] was “Active” and the inhibition [30] was “Active”.
